The subject of series [1] is PANC-1. Kind of series: Cytotoxicity against human PANC1 cells in nutrient-deprived condition assessed as preferential cell death after 24 hrs by WST-8 assay. For orientation: Tetrazolium dyes change colour on reduction, which living cells bring about.
The nature of series [2]: Cytotoxicity against human TIG3 cells after 24 hrs by WST-8 assay. The note with it: tig-3, 24 h.
For series [3], the system named is PANC-1. Nature of the series: Induction of apoptosis in human PANC1 cells in nutrient-deprived condition assessed as nuclear fragmentation at 12.5 uM after 24 hrs by phase-contrast microscopy. In kind it is functional, cell-based. The essentials:
(§1)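 PANC-1 cells were seeded at 2 × 10^4 per well and grown 24 h in DMEM at 37 °C under 5% CO2/95% air. They were then washed with PBS and switched to nutrient-deprived medium (NDM) containing test compound. After 24 h exposure at 12.5 µM, morphology was photographed under a phase-contrast microscope at 200× magnification.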

For series [4], the system named is PANC-1. Kind of series: Induction of apoptosis in human PANC1 cells in nutrient-deprived condition assessed as membrane bleb formation at 12.5 uM after 24 hrs by phase-contrast microscopy. In kind it is functional, cell-based. The essentials: as §1
Series [5] relates to PANC-1. Nature of the series: Induction of apoptosis in human PANC1 cells in nutrient-deprived condition assessed as nuclear condensation at 12.5 uM after 24 hrs by phase-contrast microscopy. In kind it is functional, cell-based. The essentials: as §1

Calls of active or inactive are those of the source. No cut-off for these calls is given here. A value given as a limit tells only on which side of the number the result lay.

Turning to `O=C(/C=C/c1ccc(O)cc1)OC/C=C/c1ccccc1`, the PC50 in the series with PANC-1 [1] came out at 38.2 µM.
Still for that read-out and setting: the result for `C=C[C@H](c1ccc(O)c(OC)c1)c1c(O)cc(O)c2c(=O)cc(-c3ccccc3)oc12` reads 12.7 µM.
On the same count and under the same terms, the result for `O=C1C[C@@H](c2ccc(O)cc2)Oc2cc(O)cc(O)c21` [NARINGENIN] reads above 100 µM; that for `COc1ccc(/C=C/C(=O)OC/C=C/c2ccccc2)cc1OC`, 98.9 µM.
`C=C[C@H](c1ccc(O)c(OC)c1)c1c(O)cc(O)c2c(=O)c(O)c(-c3ccccc3)oc12`: in series [2], the Activity entry is “Non-toxic”. The result with PANC-1 [3], in the series on PANC-1 [4] and in the series on PANC-1 [5] was Active. For the same molecule, in the series with PANC-1 [1], the PC50 was 4.6 µM.
`O=C(OC/C=C/c1ccccc1)c1ccccc1`: in the series with PANC-1 [1], the PC50 was above 100 µM.
The same measure, in the same setting: as for `CC(=O)OCC(O)COC(=O)/C=C/c1ccc(O)cc1` (stereo not given), the figure is above 100 µM.
Still for that read-out and setting: the result for `COc1cc(O)c2c(=O)c(O)c(-c3ccccc3)oc2c1` [IZALPININ] reads above 100 µM; that for `CC(=O)OC(COC(=O)/C=C/c1ccc(O)cc1)COC(=O)/C=C/c1ccc(O)c(O)c1` (stereo not given), 17.4 µM; that for `O=C(O)c1ccccc1` [BENZOIC ACID], above 100 µM.
With `COc1cc(O)c2c(c1)O[C@H](c1ccccc1)CC2=O` [PINOSTROBIN], the PC50 in the series with PANC-1 [1] is above 100 µM.
For the molecule `COc1cc(C=O)ccc1O` [VANILLIN], in the series on PANC-1 [1], the PC50 is above 100 µM.
On the same count and under the same terms, the result for `O=C(/C=C/c1ccccc1)OCc1ccccc1` [BENZYL CINNAMATE] reads above 100 µM; that for `O=c1c(O)c(-c2ccccc2)oc2cc(O)cc(O)c12` [GALANGIN], 22.1 µM; that for `COc1cc(-c2oc3cc(O)cc(O)c3c(=O)c2OC)ccc1O` [3,3'-O-DIMETHYLQUERCETIN], 59.8 µM.
On the same count and under the same terms, as for `CCC(C)C(=O)O[C@H]1C(=O)c2c(O)cc(OC)cc2O[C@@H]1c1ccccc1` (stereo not given in full), the figure is 44.8 µM.
As to `O=C(/C=C/c1ccc(O)cc1)OCc1ccccc1`, the PC50 with PANC-1 [1] was 23.8 µM.
The same measure, in the same setting: as for `COc1cc(/C=C/C(=O)OCc2ccccc2)ccc1O` [BENZYL FERULATE], the figure is 17 µM; as for `O=C(O)/C=C/c1ccccc1` [CINNAMIC ACID], above 100 µM; as for `CC(=O)OC(COC(=O)/C=C/c1ccc(O)cc1)COC(=O)/C=C/c1ccc(O)cc1`, 38.8 µM.
The same measure, in the same setting: the result for `COc1cc(O)cc2c1C(=O)[C@H](O)[C@@H](c1ccccc1)O2` reads above 100 µM.
Same read-out and setting: as for `COc1ccc(/C=C/C(=O)OC/C=C/c2ccccc2)cc1O`, the figure is 31.7 µM; as for `COc1c(-c2ccc(O)cc2)oc2cc(O)ccc2c1=O`, above 100 µM.
Turning to `COc1cc(O)c2c(=O)cc(-c3ccccc3)oc2c1` [TECHTOCHRYSIN], in the series on PANC-1 [1], the PC50 was above 100 µM.
Same read-out and setting: as for `CC(=O)O[C@H]1C(=O)c2c(O)cc(O)cc2O[C@@H]1c1ccccc1`, the figure is 36.6 µM.
Same read-out and setting: as for `CC(C)CC(=O)O[C@H]1C(=O)c2c(O)cc(O)cc2O[C@@H]1c1ccccc1`, the figure is 17.5 µM; as for `O=C(O)/C=C/C=C/c1ccccc1` [JUAREZIC ACID], above 100 µM; as for `COc1ccc(/C=C/C(=O)O)cc1OC` [O,O'-DIMETHYLCAFFEIC ACID], above 100 µM.
Same read-out and setting: the result for `CCC(=O)O[C@H]1C(=O)c2c(O)cc(O)cc2O[C@@H]1c1ccccc1` reads 18.2 µM.
For the molecule `O=C(O)/C=C/c1ccc(O)cc1` [COUMARIC ACID], the PC50 in the series on PANC-1 [1] is 77 µM.
For the molecule `COc1cc(O)c2c(c1)O[C@H](c1ccccc1)[C@@H](OC(C)=O)C2=O`, the PC50 in the series on PANC-1 [1] amounted to 75.3 µM.
The same measure, in the same setting: as for `O=C1C[C@@H](c2ccccc2)Oc2cc(O)cc(O)c21` [PINOCEMBRIN], the figure is 46.5 µM; as for `CC(C)C(=O)O[C@H]1C(=O)c2c(O)cc(O)cc2O[C@@H]1c1ccccc1`, 19.8 µM.
Still for that read-out and setting: as for `COc1cc(/C=C/C(=O)O)ccc1O` [FERULATE], the figure is 66.6 µM.
Still for that read-out and setting: as for `COc1cc(/C=C/C(=O)OCC(COC(=O)/C=C/c2ccc(O)cc2)OC(C)=O)ccc1O` (stereo not given), the figure is 32.7 µM; as for `COc1cc(O)c2c(c1)O[C@H](c1ccccc1)[C@@H](O)C2=O`, 74.2 µM.
In the case of `O=c1cc(-c2ccccc2)oc2cc(O)cc(O)c12` [CHRYSIN], the PC50 in the series with PANC-1 [1] was 88.7 µM.
The same measure, in the same setting: the result for `O=c1cc(-c2ccc(O)cc2)oc2cc(O)cc(O)c12` [APIGENIN] reads 89.5 µM.
On the same count and under the same terms, the result for `COc1ccc(/C=C/C(=O)OCc2ccccc2)cc1OC` reads 58.8 µM; that for `COc1cc(/C=C/C(=O)OCC(COC(=O)/C=C/c2ccc(O)c(OC)c2)OC(C)=O)ccc1O`, 25.8 µM.
Still for that read-out and setting: the result for `O=C(/C=C/c1ccccc1)OC/C=C/c1ccccc1` reads above 100 µM.
